Measured values published in ChEMBL document CHEMBL3864151, “Discovery of imidazopyridazines as potent Pim-1/2 kinase inhibitors” (Bioorg Med Chem Lett, 2016).
pIC50: −log10 of the molar value. The source made the active and inactive calls. No cut-off for these calls is given here.

Assays:
[1] = Antiproliferative activity against human NCI-H929 cells after 72 hrs by CellTiter-Glo assay; format: functional, cell-based; conditions: NCI-H929, 72 h
KMS-12-BM [2] = experiment: Induction of apoptosis in human KMS-12-BM cells assessed as increase in cleaved caspase 3 levels at […] after 4 to 72 hrs by Western blot method; format: functional, cell-based
KMS-12-BM [3] = experiment: Induction of apoptosis in human KMS-12-BM cells assessed as increase in cleaved-PARP levels at […] after 4 to 72 hrs by Western blot method; format: functional, cell-based
[4] = target: Phosphatidylinositol 4-phosphate 5-kinase type-1 gamma (Homo sapiens) (UniProt O60331); experiment: Competitive binding affinity to partial length wild type human PIP5K1C expressed in mammalian expression system at 10 uM by kinomescan method relative to control
In short: (§1)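 DiscoveRX scanMAX kinase panel of protein and lipid kinases and common mutants; competitive binding of compound at 10 µM expressed as percentage of control (POC).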

MDR1 = experiment: Permeability in rat LLC-PK1 cells expressing MDR1
[5] = target: Serine/threonine-protein kinase TAO3 (Homo sapiens) (UniProt Q9H2K8); experiment: Competitive binding affinity to partial length wild type human TAOK3 expressed in mammalian expression system at 10 uM by kinomescan method relative to control; in short: as §1
[6] = target: Serine/threonine-protein kinase VRK2 (Homo sapiens) (UniProt Q86Y07); experiment: Competitive binding affinity to partial length wild type human VRK2 expressed in mammalian expression system at 10 uM by kinomescan method relative to control; in short: as §1
[7] = tested on: Receptor-type tyrosine-protein kinase FLT3 (Homo sapiens), P36888 [D835Y]; experiment: Competitive binding affinity to partial length […] human FLT3 D835Y expressed in bacterial expression system at 10 uM by kinomescan method relative to control
In short: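 Single-concentration (10 µM) screen in the scanMAX competition-binding panel of protein and lipid kinases and their common mutants. Binding is expressed as percentage of control (POC).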

[8] = AUC (0 to infinity) in Sprague-Dawley rat at 5 mg/kg, po; format: ADME, organism-based; parameters: dose 5 mg/kg, route oral, time infinity; conditions: in vivo
In short: (§2)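 Male Sprague Dawley rats, 3 animals per dosing route, mean values. iv dose 2 mg/kg as a solution in DMSO; po dose 5 mg/kg in 1% Tween 80, 2% HPMC, 97% water/methanesulfonic acid pH 2.2.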

[9] = Oral bioavailability in Sprague-Dawley rat at 5 mg/kg; format: ADME, organism-based; conditions: in vivo; in short: as §2
[10] = Antiproliferative activity against human KMS-12-BM cells after 72 hrs by CellTiter-Glo assay; format: functional, cell-based
[11] = Clearance in Sprague-Dawley rat at 2 mg/kg, iv; format: ADME, organism-based; conditions: in vivo; in short: as §2
[12] = Antiproliferative activity against human KMS11 cells after 72 hrs by CellTiter-Glo assay; format: functional, cell-based; conditions: KMS-11, 72 h
[13] = Antiproliferative activity against human RPMI8226 cells after 72 hrs by CellTiter-Glo assay; format: functional, cell-based; conditions: RPMI-8226, 72 h
[14] = Antiproliferative activity against human KMS26 cells after 72 hrs by CellTiter-Glo assay; format: functional, cell-based; conditions: KMS-26, 72 h
[15] = Antiproliferative activity against human JJN-3 cells after 72 hrs by CellTiter-Glo assay; format: functional, cell-based; conditions: JJN-3, 72 h

Sequence of Serine/threonine-protein kinase TAO3 (Homo sapiens) (Q9H2K8 whole entry): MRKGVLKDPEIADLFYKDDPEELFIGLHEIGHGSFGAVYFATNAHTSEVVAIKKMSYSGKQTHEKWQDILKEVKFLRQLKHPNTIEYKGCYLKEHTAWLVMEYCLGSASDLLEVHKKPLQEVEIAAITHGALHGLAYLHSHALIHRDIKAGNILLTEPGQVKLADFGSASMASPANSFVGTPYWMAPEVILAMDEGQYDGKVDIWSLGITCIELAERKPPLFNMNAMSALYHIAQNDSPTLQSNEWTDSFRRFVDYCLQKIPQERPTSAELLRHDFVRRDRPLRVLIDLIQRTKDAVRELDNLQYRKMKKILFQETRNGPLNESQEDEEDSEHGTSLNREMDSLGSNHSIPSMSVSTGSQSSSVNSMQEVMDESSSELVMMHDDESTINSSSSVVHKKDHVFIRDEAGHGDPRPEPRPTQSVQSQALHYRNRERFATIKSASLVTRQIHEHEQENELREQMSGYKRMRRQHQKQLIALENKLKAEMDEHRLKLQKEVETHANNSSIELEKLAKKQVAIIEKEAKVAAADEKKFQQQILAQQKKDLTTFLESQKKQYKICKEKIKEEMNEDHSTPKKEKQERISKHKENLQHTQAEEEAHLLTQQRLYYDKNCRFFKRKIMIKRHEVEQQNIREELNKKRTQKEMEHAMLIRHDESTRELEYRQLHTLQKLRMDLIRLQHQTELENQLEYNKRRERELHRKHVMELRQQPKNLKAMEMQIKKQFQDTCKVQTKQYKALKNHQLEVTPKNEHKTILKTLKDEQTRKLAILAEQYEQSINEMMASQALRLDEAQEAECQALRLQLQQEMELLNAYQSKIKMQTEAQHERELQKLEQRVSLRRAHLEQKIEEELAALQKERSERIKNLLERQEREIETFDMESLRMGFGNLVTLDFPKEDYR
Sequence of Serine/threonine-protein kinase VRK2 (Homo sapiens) (Q86Y07 whole entry): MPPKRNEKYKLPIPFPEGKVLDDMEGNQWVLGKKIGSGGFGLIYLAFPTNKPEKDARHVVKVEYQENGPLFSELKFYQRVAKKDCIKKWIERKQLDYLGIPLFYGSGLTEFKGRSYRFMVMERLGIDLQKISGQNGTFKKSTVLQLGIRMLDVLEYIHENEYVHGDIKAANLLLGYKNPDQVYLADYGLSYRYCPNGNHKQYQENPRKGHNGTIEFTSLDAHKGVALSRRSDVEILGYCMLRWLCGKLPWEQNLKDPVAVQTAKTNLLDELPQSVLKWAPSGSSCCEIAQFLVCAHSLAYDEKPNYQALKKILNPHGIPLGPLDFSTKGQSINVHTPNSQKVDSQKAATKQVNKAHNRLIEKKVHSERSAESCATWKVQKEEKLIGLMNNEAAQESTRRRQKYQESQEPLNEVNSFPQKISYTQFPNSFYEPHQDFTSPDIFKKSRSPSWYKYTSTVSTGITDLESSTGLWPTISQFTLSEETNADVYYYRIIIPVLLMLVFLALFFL
Sequence of Phosphatidylinositol 4-phosphate 5-kinase type-1 gamma (Homo sapiens) (O60331 whole entry): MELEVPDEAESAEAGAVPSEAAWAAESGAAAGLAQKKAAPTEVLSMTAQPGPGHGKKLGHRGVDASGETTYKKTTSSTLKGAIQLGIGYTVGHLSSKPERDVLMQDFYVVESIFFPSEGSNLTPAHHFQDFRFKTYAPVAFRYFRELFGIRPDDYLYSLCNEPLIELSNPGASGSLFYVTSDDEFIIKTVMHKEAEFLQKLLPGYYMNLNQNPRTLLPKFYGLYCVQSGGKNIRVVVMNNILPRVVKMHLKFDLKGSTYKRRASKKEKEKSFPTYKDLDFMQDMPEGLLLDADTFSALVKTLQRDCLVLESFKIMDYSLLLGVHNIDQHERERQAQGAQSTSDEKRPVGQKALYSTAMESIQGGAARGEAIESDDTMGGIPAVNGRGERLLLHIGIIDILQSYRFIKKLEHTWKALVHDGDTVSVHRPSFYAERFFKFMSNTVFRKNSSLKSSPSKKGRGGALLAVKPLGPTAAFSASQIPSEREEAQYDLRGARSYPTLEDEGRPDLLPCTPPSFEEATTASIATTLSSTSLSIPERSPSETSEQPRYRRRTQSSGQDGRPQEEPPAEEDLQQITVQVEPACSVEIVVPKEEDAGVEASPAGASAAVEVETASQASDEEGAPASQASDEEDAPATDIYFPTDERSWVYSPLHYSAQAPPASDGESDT

C[C@@H]1C[C@H](N)CN(c2ccncc2Nc2ncc3ccc(-c4c(F)cccc4F)nn23)C1
pIC50 [1]: 6.47 | Activity (KMS-12-BM [2]): Active | Activity (KMS-12-BM [3]): Active | Activity [4]: 7% | Papp (MDR1): 4.5 ×10⁻⁶ cm/s | Activity [5]: 0.4% | Activity [6]: 9.2% | Activity [7]: 6.1% | AUC [8]: 3.5 µM·h | F [9]: 17% | pIC50 [10]: 6.67 | CL [11]: 23.3 mL/min/kg | pIC50 [12]: 7.00 | pIC50 [13]: 6.24 | pIC50 [14]: 6.41 | pIC50 [15]: 6.43
